# Results: article PMC3251632 (Cancer research, 2011)
# Entries after “also recorded” stand apart in the source; their conditions may differ.
# How the values were obtained:
# [1] = tested on: Panc02 cells; assay: Caspase-3 activation; format: cell-based, mouse; settings: 10 μM, 24 h, flow cytometry
# [2] = tested on: Akt; assay: Akt phosphorylation in CFPAC cells; format: cell-based, human
# [3] = tested on: CFPAC tumors; assay: Xenograft CFPAC tumor growth; format: in vivo, human tumor in nude mice; settings: daily treatment for one week, CFPAC-bearing nude mice, n = 12 per group
# Outline: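 Female nu/nu mice, 8–12 weeks old, carried 2 × 10^6 CFPAC cells in the flank. Treatment began ~2 weeks after implantation (mean diameter ~6–7 mm) and was given daily for one week, n = 12 per group. Tumour growth was measured by caliper as mean diameter. Groups were compared by one-tailed Student's t test.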
# [4] = ref ([30]–[32]); cited from earlier work
# [5] = biological target: σ-2 receptor (Homo sapiens, UniProt Q5BJF2); assay: Competitive displacement of fluorescent sigma-2 ligand SW120; format: binding, human (CFPAC cells); settings: compared to non-conjugated SV119; CFPAC cells
# [6] = SW43 by itself, vs SV119; ref ([24]); cited from earlier work
# [7] = tested on: pancreatic cancer cell lines; assay: Killing capacity in additional pancreatic cancer cell lines in vitro; format: cell-based; settings: all cell lines under investigation; supplementary Fig. 3
# [8] = tested on: Panc02 tumors; assay: Syngeneic Panc02 tumor growth and survival; format: in vivo, mouse (C57BL/6); settings: C57BL/6 mice with Panc02 tumors; supplementary Fig. 4
# Outline: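 Female C57BL/6 mice, 8–12 weeks old, carried 1 × 10^6 Panc02 cells in the flank. Dosing began ~2 weeks after implantation (mean diameter ~6–7 mm): i.p. every other day for two weeks, n = 12 per group. Mice were euthanised at tumour ulceration or a mean diameter of 15 mm. Survival was plotted as Kaplan-Meier curves and compared by log-rank test.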
# [9] = tested on: Panc02 tumors; assay: In vivo apoptosis in Panc02 tumors; parameters: species or system mouse (C57BL/6); settings: single i.p. dose (S2-Bim 400 μg), next day, n = 3
# Outline: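 Female C57BL/6 mice, 8–12 weeks old, received 1 × 10^6 Panc02 cells subcutaneously in the right flank. At two weeks (mean tumour diameter ~5 mm) they got a single i.p. dose of 400 μg. Tumours were harvested 24 h later. For TUNEL, tumours were stained directly. For caspase-3, tumours were minced to 1 mm and digested 45 min in RPMI with 1 mg/mL collagenase and 0.1 mg/mL DNase, filtered, ACK-lysed, resuspended in PBS pH 7.4, fixed in 1% paraformaldehyde, and read by flow cytometry for activated caspase-3.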
# Chain of σ-2 receptor (Q5BJF2 whole entry): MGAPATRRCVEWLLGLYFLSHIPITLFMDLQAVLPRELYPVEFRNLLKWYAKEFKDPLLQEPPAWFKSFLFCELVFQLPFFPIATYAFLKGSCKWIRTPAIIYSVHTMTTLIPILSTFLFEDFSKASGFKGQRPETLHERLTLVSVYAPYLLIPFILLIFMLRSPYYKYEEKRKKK
molecule,measurement,setting,value
LDPKLMKEEQMSQAQLFTRSFDDGL-OH [S2-CTMP-4],fold increase in apoptosis (caspase-3 induction) vs SV119 alone,[1],1.3 fold
same,interference with Akt activation (phosphorylation),"[2]; CFPAC cells, 24 hours post-treatment",capable of interfering with Akt activation
COc1ccc(C)cc1NC(=O)OC1C[C@H]2CCC[C@@H](C1)N2CCCCCCN (stereo partly drawn) [SV119],"tumor growth, CFPAC xenograft (in words)",[3],somewhat reduced tumor growth rate
same,activation status of the two central kinases (Akt and p70 S6 kinase),"[2]; SV119 alone, 24 hours, also p70 S6 kinase (data not shown)",incapable of altering the activation status of these two central kinases
CC1(C)CCC(c2ccc(Cl)cc2)=C(CN2CCN(c3ccc(C(=O)NS(=O)(=O)c4ccc(N[C@H](CCN5CCOCC5)CSc5ccccc5)c(S(=O)(=O)C(F)(F)F)c4)cc3)CC2)C1 [ABT-263],oral bioavailability (in words),[4],orally bioavailable
"CC(C)=CCN1CC[C@]2(C)c3cc(O)ccc3C[C@H]1[C@H]2C [(+)-pentazocine, reference compound]",displacement of SW120 (in words),[5],unable to compete off SW120
COc1ccc(C)cc1NC(=O)OC1CC2CCCC(C1)N2CCCCCCCCCCN (stereo not drawn) [SW43],cytotoxicity relative to SV119,[6],twice as cytotoxic by itself
EIWIAQEARRIGAEFNAYYAR-OH [S2-BimX],potency / response of pancreatic cancer cell lines (in words),[7],virtually no activity in all cell lines tested; also recorded: complete loss of killing activity
same,"tumor growth, CFPAC xenograft (in words)",[3],somewhat reduced tumor growth rate; also recorded: elicited SV119 baseline activity
same,time by which all mice had died,[8],43 days post tumor inoculation
same,displacement of SW120 (in words),[5],displaced SW120 in a dose-dependent fashion
same,tumor cell apoptosis (activated caspase-3) in words,[9],only background signals
